Measurements pooled from the literature.
Lines come from different studies, so protocols differ.
Target: Interleukin-1 receptor-associated kinase 3 (IRAK3, Homo sapiens, UniProt Q9Y616)
Sequence (Q9Y616 1-596, as in one of the studies): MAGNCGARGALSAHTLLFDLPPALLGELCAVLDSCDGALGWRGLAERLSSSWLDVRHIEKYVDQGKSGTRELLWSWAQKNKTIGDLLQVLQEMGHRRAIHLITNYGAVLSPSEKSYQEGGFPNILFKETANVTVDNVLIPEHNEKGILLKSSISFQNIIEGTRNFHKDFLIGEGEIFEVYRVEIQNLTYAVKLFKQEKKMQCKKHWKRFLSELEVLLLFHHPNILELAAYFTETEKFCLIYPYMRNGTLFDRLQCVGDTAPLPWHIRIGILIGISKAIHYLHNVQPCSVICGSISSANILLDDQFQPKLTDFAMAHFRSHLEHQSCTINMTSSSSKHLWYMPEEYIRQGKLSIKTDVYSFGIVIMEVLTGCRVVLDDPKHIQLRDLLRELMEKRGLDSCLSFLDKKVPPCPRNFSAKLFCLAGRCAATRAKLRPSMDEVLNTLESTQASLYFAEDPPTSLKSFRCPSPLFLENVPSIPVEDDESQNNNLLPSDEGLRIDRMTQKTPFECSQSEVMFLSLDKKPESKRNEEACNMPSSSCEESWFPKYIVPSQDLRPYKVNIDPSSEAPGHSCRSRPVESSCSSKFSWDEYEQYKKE

c1cnn2ncc(-c3ccnc(N4CCC45COC5)n3)c2c1
remaining binding (binding; 1 µM): 36%

CS(=O)(=O)N1CCCC(NC(=O)[C@H](CCC2CCCCC2)NC(=O)c2ccc(CNc3ncnc4c3nnn4-c3ccccc3)cc2)C1 (stereo partly drawn)
remaining binding (cell-free assay, competition with immobilised ligand; 0.1 µM): 100%

COc1ncc2cc3ccccc3nc2c1C#N
remaining binding (cell-free assay, competition with immobilised ligand; 5 µM): 94%

C=CC(=O)N1CCC(C(=O)NCC(=O)N2CCN(c3nc(-c4cnc(N)nc4C(F)F)nc(N4CCOCC4)n3)CC2)CC1
remaining binding (binding, competition with immobilised ligand; 1 µM): 89%

COc1cnc(Nc2cccc(S(N)(=O)=O)c2)nc1N1CCN(c2ccccc2)CC1
remaining binding (binding, competition with immobilised ligand; 1 µM): 100%

COc1ccnn2ncc(-c3ccnc(N(C)C)n3)c12
remaining binding (binding; 1 µM): 91%

c1cncc(-c2cccc(Nc3nccc(NC4CCCCC4)n3)c2)c1
remaining binding (binding, competition with immobilised ligand; 10 µM): 4.5%

Nc1cnc(N2CCc3cc(S(=O)(=O)Nc4c(F)cc(Cl)cc4F)cc(N4CCCC4=O)c32)nc1
remaining binding (cell-free assay, competition with immobilised ligand; 1 µM): 89%

CN(CCCC(F)(F)F)c1nccc(-c2cnn3ncccc23)n1
remaining binding (binding; 1 µM): 94%

Cc1cnc(Nc2ccc(C(=O)N3CCC(N4CCCC4)CC3)cc2)nc1-c1cc2ccccc2s1
remaining binding (binding, competition with immobilised ligand; 1 µM): 5.3%

COc1cnc(Nc2cccc(S(N)(=O)=O)c2)nc1N1CCN(c2ccccc2)C(=O)C1
remaining binding (binding, competition with immobilised ligand; 1 µM): 100%

CN(c1ccnc(CNc2nc(Nc3ccc4c(c3)CC(=O)N4)ncc2C(F)(F)F)n1)S(C)(=O)=O
remaining binding (cell-free assay, competition with immobilised ligand; 1 µM): 11%

O=C(c1ccc(Nc2nccc(-c3cc4ccccc4s3)n2)cc1)N1CCC(N2CCCC2)CC1
remaining binding (binding, competition with immobilised ligand; 1 µM): 14%

CCOCCn1cc(C(=O)Nc2ccc(-n3nc(-c4cccnc4)cc3C(F)(F)F)cn2)ccc1=O
remaining binding (cell-free assay, competition with immobilised ligand; 1 µM): 100%

O=C(Nc1c[nH]nc1C(=O)NC1CCNCC1)c1cc(F)cc(F)c1
remaining binding (binding, competition with immobilised ligand; 1 µM): 100%

CC1CCCN1c1nccc(-c2cnn3ncccc23)n1 (stereo not drawn)
remaining binding (binding; 1 µM): 72%

O=C1CCc2cc(Nc3cc(OC4CCOCC4)c([N+](=O)[O-])cc3Cl)ccc2N1
remaining binding (cell-free assay, competition with immobilised ligand; 1 µM): 98%

CN(C)c1nccc(-c2cnn3ncccc23)n1
remaining binding (binding; 1 µM): 100%

O=C(NCCCN1CCOCC1)c1ccc(Nc2ncc(Cl)c(-c3ccc(Cl)s3)n2)cc1
remaining binding (binding, competition with immobilised ligand; 1 µM): 13%

Cn1nc(C(F)(F)F)cc1-c1cnc(N2CCc3cc(S(=O)(=O)Nc4c(F)cc(Cl)cc4F)cc(N4CCCC4=O)c32)nc1
remaining binding (cell-free assay, competition with immobilised ligand; 1 µM): 100%

C[C@H]1CCN(c2nccc(-c3cnn4ncccc34)n2)C1
remaining binding (binding; 1 µM): 52%
